Published values of several laboratories.
Each line is one published result; the experiments were not run side by side.
Observed: cell growth or viability

CCCCCCCCCCCCNC(=S)NCCCC[C@H](NC(=O)OCc1ccccc1)C(=O)N[C@@H](C)C(=O)N[C@@H](CCCNC(=N)N)C(N)=O
EC50 (HeLa; MTT; 72 h): 41.4 to 53.1 µM

COc1cc(F)ccc1-c1cc(Nc2cc(CS(C)(=N)=O)ccn2)ncc1F (stereo not drawn)
GI50 (HeLa; 24 h): 0.045 µM

C[C@@H](NC(=O)[C@H](CCCCNC(=O)C(F)(F)F)NS(C)(=O)=O)C(=O)N[C@@H](CCCNC(=N)N)C(N)=O
EC50 (HeLa; MTT; 72 h): 52.1 to 75.8 µM

Cc1ccc(NC(=O)c2ccc(CN3CCN(C)CC3)cc2)cc1Nc1nccc(-c2cccnc2)n1
inhibition (HeLa; MTT; 1 µM, 48 h): 11%

COc1ccc(-c2ccc(-c3ccc(C(=N)N)nc3)s2)cc1Cl
GI50 (Hs-578T; SRB): 1.85 µM

CCCCCCCCCCCCNC(=S)NCCCC[C@H](NS(C)(=O)=O)C(=O)N[C@@H](C)C(=O)N[C@@H](CCCNC(=N)N)C(N)=O
EC50 (HeLa; MTT; 72 h): 28.9 to 39.1 µM

C=CC(=O)N1CCC[C@@H](n2nc(-c3ccc(Oc4ccccc4)cc3)c3c(N)ncnc32)C1
GI50 (NB-4; ATP luminescence; 72 h): 7.5 µM

COc1cc(-c2ncn(/C=C\C(=O)OC(C)C)n2)cc(C(F)(F)F)c1
IC50 (SKM-1; 72 h): 0.08 µM

CC(C)C[C@H](NC(=O)[C@H](Cc1ccccc1)NC(=O)c1cnccn1)B(O)O
IC50 (U2OS; ATP luminescence): 0.011 µM

Cn1nnc2c(C(N)=O)ncn2c1=O
EC50 (BGC-823): > 1000 µM

N[C@@H](CC(=O)N1CCN(C(c2ccc(F)cc2)c2ccc(F)cc2)CC1)C(=O)N1Cc2ccccc2C1
IC50 (HEL; ATP luminescence; 48 h): 31.7 µM

O=C(Nc1cc(OCCN2CCCC2)c2ccccc2n1)c1cc(OCc2ccc(F)cc2)cc(C(=O)Nc2cc(OCCN3CCCC3)c3ccccc3n2)n1
IC50 (U2OS; ATP luminescence; 72 h): 5.8 µM

COc1cc(-c2ccc(-c3ccc(C(=N)N)nc3)s2)cc(OC)c1OC
GI50 (Hs-578T; SRB): 2.59 µM

CC[C@@H](C)[C@H](N)C(=O)N1Cc2ccccc2C1
IC50 (NB-4; ATP luminescence; 48 h): 1.5 µM

O=C1Nc2ccccc2C1=NNc1nnc2n1N=C(c1ccccc1)CS2
inhibition (Hs-578T; SRB; 10 µM): 28%
